Values after ≈ are worked out from the molar mass of the structure shown. Active and inactive are the calls of the source. No cut-off for these calls is given here.
Columns and labels:
Staphylococcus aureus [1] = assay: Antibacterial activity against Staphylococcus aureus assessed as growth inhibition after 18 to 24 hrs; format: functional
How it was run: (§1)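 Clinical isolates from a regional epidemiology institute. Broth microdilution: inoculum 5 × 10⁵ CFU/ml in Müller-Hinton broth (pH 7.3) with serial concentrations of salts, incubated at 35 °C for 18–24 h. MIC taken as lowest concentration with no detectable bacterial growth.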

Proteus = assay: Antibacterial activity against Proteus spp. assessed as growth inhibition after 18 to 24 hrs; format: functional; how it was run: as §1
Klebsiella pneumoniae = assay: Antibacterial activity against Klebsiella pneumoniae assessed as growth inhibition after 18 to 24 hrs; format: functional; how it was run: as §1
[2] = system: Staphylococcus epidermidis; assay: Antibacterial activity against Staphylococcus epidermidis assessed as growth inhibition after 18 to 24 hrs; format: functional; how it was run: as §1
Staphylococcus aureus [3] = assay: Antibacterial activity against Staphylococcus aureus 25923 assessed as decrease in zeta potential of plasmid DNA at 0.01 mg/ml after 1 hr by light scatterning method (reference value: -50.7 +/- 1 mV); format: functional
Staphylococcus aureus [4] = assay: Antibacterial activity against Staphylococcus aureus 25923 assessed as decrease in zeta potential of plasmid DNA at 0.1 mg/ml after 1 hr by light scatterning method (reference value: -50.7 +/- 1 mV); format: functional
[5] = Cytotoxicity against human skin fibroblasts after 72 hrs by MTT assay; parameters: species or system Skin fibroblast
How it was run: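 Human skin fibroblasts seeded at 3000 cells/well, attached overnight, then exposed to salt solutions (1 µg/ml–1 mg/ml) for 72 h at 37 °C, 5% CO₂. Cells washed with fresh medium and subjected to MTT assay; reduced product read at 550 nm. CC50 derived.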

Staphylococcus aureus [6] = assay: Antibacterial activity against Staphylococcus aureus 25923 assessed as DNA fragmentation at 10 ug/ml after 1 hr by SYBR green staining-based fluorescent microscopic analysis; format: functional, organism-based
How it was run: (§2)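 S. aureus 25923 pre-grown on blood agar at 37 °C, cultured overnight in Müller-Hinton broth (pH 7.3), pelleted and resuspended in PBS. After treatment, cells centrifuged 3000 g 15 min, washed twice in PBS, embedded in agarose microgels, lysed, stained with SYBR Green I and imaged by fluorescence microscopy.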

Staphylococcus aureus [7] = assay: Antibacterial activity against Staphylococcus aureus 25923 assessed as increase in hydrodynamic diameter of plasmid DNA at 0.01 mg/ml after 1 hr by light scatterning method (reference value: 360.7 +/- 18 nm); format: functional
Staphylococcus aureus [8] = assay: Antibacterial activity against Staphylococcus aureus 25923 assessed as partial DNA fragmentation at 0.01 to 10 mg/ml after 1 hr by agarose gel electrophoresis method
Staphylococcus aureus [9] = assay: Antibacterial activity against Staphylococcus aureus 25923 assessed as DNA migration out of cells at 10 ug/ml after 1 hr by SYBR green staining-based fluorescent microscopic analysis; format: functional, organism-based; how it was run: as §2
Staphylococcus aureus [10] = assay: Antibacterial activity against Staphylococcus aureus 25923 assessed as increase in polydispersity index of plasmid DNA at 0.1 mg/ml after 1 hr by light scatterning method (reference value: 0.425 no unit); format: functional
Staphylococcus aureus [11] = assay: Antibacterial activity against Staphylococcus aureus 25923 assessed as increase in polydispersity index of plasmid DNA at 0.01 mg/ml after 1 hr by light scatterning method (reference value: 0.425 no unit); format: functional
Staphylococcus aureus [12] = assay: Antibacterial activity against Staphylococcus aureus 25923 assessed as increase in hydrodynamic diameter of plasmid DNA at 0.1 mg/ml after 1 hr by light scatterning method (reference value: 360.7 +/- 18 nm); format: functional

Row | SMILES | MIC (Staphylococcus aureus [1]) | MIC (Proteus) | MIC (Klebsiella pneumoniae) | MIC [2] | other results
1 | CN[C@H](CC(C)C)C(=O)N[C@H]1C(=O)N[C@@H](CC(N)=O)C(=O)N[C@H]2C(=O)N[C@H]3C(=O)N[C@H](C(=O)N[C@H](C(=O)O)c4cc(O)cc(O)c4-c4cc3ccc4O)[C@H](O)c3ccc(c(Cl)c3)Oc3cc2cc(c3O[C@@H]2O[C@H](CO)[C@@H](O)[C@H](O)[C@H]2O[C@H]2C[C@](C)(N)[C@H](O)[C@H](C)O2)Oc2ccc(cc2Cl)[C@H]1O [VANCOMYCIN] | 2.5 µg/mL (≈ 1.73 µM) | > 1000 µg/mL | > 1000 µg/mL | 2.5 µg/mL (≈ 1.73 µM) | 
2 | CC1(C)OCc2c(CO)c(CO)nc(C[P+](c3ccccc3)(c3ccccc3)c3ccccc3)c2O1.[Cl-] | > 1000 µg/mL | > 1000 µg/mL | > 1000 µg/mL | > 1000 µg/mL | 
3 | Cc1ncc(C[P+](c2ccccc2)(c2ccccc2)c2ccccc2)c2c1OC(C)(C)OC2.[Cl-] | 1000 µg/mL | > 1000 µg/mL | > 1000 µg/mL | 1000 µg/mL | 
4 | Cc1nc(C[P+](c2ccccc2)(c2ccccc2)c2ccccc2)c(C[P+](c2ccccc2)(c2ccccc2)c2ccccc2)c2c1OC(C)(C)OC2.[Cl-].[Cl-] | 5 µg/mL | > 1000 µg/mL | > 1000 µg/mL | 5 µg/mL | Activity (Staphylococcus aureus [3]): -46.6 mV; Activity (Staphylococcus aureus [4]): -35.2 mV; CC50 at 72 h [5]: 160 µg/mL; Activity (Staphylococcus aureus [6]): Active; Activity (Staphylococcus aureus [7]): 500.9 nm; Activity (Staphylococcus aureus [8]): Active; Activity (Staphylococcus aureus [9]): Active; Activity (Staphylococcus aureus [10]): 0.844; Activity (Staphylococcus aureus [11]): 0.717; Activity (Staphylococcus aureus [12]): 452.3 nm
5 | Cl.OCc1c(O)c(C[P+](c2ccccc2)(c2ccccc2)c2ccccc2)nc(C[P+](c2ccccc2)(c2ccccc2)c2ccccc2)c1C[P+](c1ccccc1)(c1ccccc1)c1ccccc1.[Cl-].[Cl-].[Cl-] | 500 µg/mL | > 1000 µg/mL | > 1000 µg/mL | 500 µg/mL | 
6 | CC1(C)OCc2c(C[P+](c3ccccc3)(c3ccccc3)c3ccccc3)c(C[P+](c3ccccc3)(c3ccccc3)c3ccccc3)nc(C[P+](c3ccccc3)(c3ccccc3)c3ccccc3)c2O1.[Cl-].[Cl-].[Cl-] | 50 µg/mL | > 1000 µg/mL | > 1000 µg/mL | 50 µg/mL | 
7 | Cc1nc(C[P+](c2ccccc2)(c2ccccc2)c2ccccc2)c(CO)c(CO)c1O.Cl.[Cl-] | 1000 µg/mL | > 1000 µg/mL | > 1000 µg/mL | 1000 µg/mL | 
8 | Cc1ncc(C[P+](c2ccccc2)(c2ccccc2)c2ccccc2)c(CO)c1O.Cl.[Cl-] | 1000 µg/mL | > 1000 µg/mL | > 1000 µg/mL | 1000 µg/mL | 
9 | Cc1nc(CO)c(C[P+](c2ccccc2)(c2ccccc2)c2ccccc2)c(CO)c1O.Cl.[Cl-] | 1000 µg/mL | > 1000 µg/mL | > 1000 µg/mL | 1000 µg/mL | 
10 | Cl.OCc1c(C[P+](c2ccccc2)(c2ccccc2)c2ccccc2)cnc(C[P+](c2ccccc2)(c2ccccc2)c2ccccc2)c1O.[Cl-].[Cl-] | 250 µg/mL | > 1000 µg/mL | > 1000 µg/mL | 250 µg/mL | 
11 | Cl.OCc1nc(C[P+](c2ccccc2)(c2ccccc2)c2ccccc2)c(O)c(CO)c1CO.[Cl-] | > 1000 µg/mL | > 1000 µg/mL | > 1000 µg/mL | > 1000 µg/mL | 
12 | CC1(C)OCc2c(C[P+](c3ccccc3)(c3ccccc3)c3ccccc3)cnc(C[P+](c3ccccc3)(c3ccccc3)c3ccccc3)c2O1.[Cl-].[Cl-] | 62.5 µg/mL | > 1000 µg/mL | > 1000 µg/mL | 50 µg/mL | 
13 | CC(=O)Oc1c(C)nc(C[P+](c2ccccc2)(c2ccccc2)c2ccccc2)c2c1COC(C)(C)OC2.[Cl-] | 100 µg/mL | > 1000 µg/mL | > 1000 µg/mL | 100 µg/mL | 
14 | Cc1nc(C[P+](c2ccccc2)(c2ccccc2)c2ccccc2)c(C[P+](c2ccccc2)(c2ccccc2)c2ccccc2)c(CO)c1O | 1000 µg/mL | > 1000 µg/mL | > 1000 µg/mL | 1000 µg/mL | 

From ChEMBL document CHEMBL2396649, “Synthesis and antibacterial activity of novel phosphonium salts on the basis of pyridoxine” (Bioorg Med Chem, 2013)
